Reference: ChEMBL document CHEMBL4513216, “Probing the Open Global Health Chemical Diversity Library for Multistage-Active Starting Points for Next-Generation Antimalarials” (ACS Infect Dis, 2020)

Assay: Toxicity liver stage against HepG2, at 10uM
Assay type: cell-based
Set-up: test concentration 10 uM, cell line HepG2-A16-CD81EGFP
Conditions: human, HepG2-A16-CD81EGFP cells; read-out: INHIBITION
In short: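 Uninfected HepG2-A16-CD81EGFP cells, 3 × 10^3 per well, 1536-well, plated on prespotted compound at 10 μM final, parasite-free screening media added to match infected plates; puromycin 10 μM positive, DMSO 0.5% negative; run in parallel with 48 h PbLuc assay at 37 °C, 5% CO2; viability by CellTiter-Glo luminescence, normalized to controls.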

First: Cc1csc(CN(C)C(=O)C2CCC(=O)N(CCN(C)C)C2)n1 (stereo not given)
Second: CN(C)CCN1C[C@@H]2CN(C(=O)C3CC=CC3)C[C@@H]2C1=O
The cytotoxicity at 10 µM of the first is higher: 15.6% for the first, -1.34% for the second.

Going from COc1ccc2c(c1)nc1n2[C@@H](CNCc2nccs2)COC1 to COc1ccc(CNC[C@H]2COCc3nc4cccnc4n32)cn1, the cytotoxicity at 10 µM rises from -1.57% to -0.772%.

First: CCNC(=O)N1CC[C@H]2CC(=O)N(C3CCCCC3)CC[C@H]2C1
Second: CN(C(=O)C1CCOCC1)[C@@H]1CCC[C@@H](N2CCCC2)[C@@H]1O
The cytotoxicity at 10 µM of the first is higher: -1.08% for the first, -6.22% for the second.

Going from CC(c1ccncc1)N(CCN(C)C)C(=O)Nc1ccc(Cl)cc1 (stereo not given) to CC(C)Oc1cccc(C(O)CNC(=O)CCc2ccncc2)c1 (stereo not given), the cytotoxicity at 10 µM falls from 8.88% to -3.82%.

Going from COc1ccc(S(=O)(=O)N2CCC(Cn3ccnc3)CC2)cc1 to COc1ccc(C(NCc2cccc(C#N)c2)C2CC2)cc1 (stereo not given), the cytotoxicity at 10 µM rises from -0.178% to 15.9%.

First: CCCC(=O)NCC(Cc1cccc(F)c1)N1CCCC1=O (stereo not given)
Second: O=C(c1ccc[nH]1)N1C[C@H]2CN(Cc3cccc(F)c3)C(=O)[C@H]2C1
The cytotoxicity at 10 µM of the first is lower: -2.91% for the first, 3.99% for the second.

First: COc1ccc(Cl)cc1NC(=O)N1CCc2nc(NC(C)=O)sc2C1
Second: O=C(c1nn[nH]c1Nc1cccc(Cl)c1)N1CCSCC1
The cytotoxicity at 10 µM of the first is lower: 12.1% for the first, 20.3% for the second.

First: CCO[C@@H]1CC[C@H]2[C@H]1OCCN2Cc1ccc(F)cc1
Second: O=C1CN(Cc2occc2C(=O)NCCc2ccc(F)cc2)CCN1
The cytotoxicity at 10 µM of the first is higher: 10.3% for the first, -10.2% for the second.

First: CC(=O)N1CCC2(CC1)CC(NC(=O)N(C)C)c1cc(C)ccc12 (stereo not given)
Second: CC(=O)N1CCN(C(=O)C2SCCc3sccc32)CC1 (stereo not given)
The cytotoxicity at 10 µM of the first is higher: 4.3% for the first, -11.5% for the second.

Compared with COc1ccc(-c2nnsc2C(=O)N2CCOCC2)cc1, Cc1nc(NCCc2ccc(Cl)cc2)cc(C(=O)N2CCOCC2)n1 is lower in cytotoxicity at 10 µM: 3.03% for the first, -4.78% for the second.

Compared with COCCNC(=O)C[C@@H]1COC[C@H]2CN(C(=O)c3cnccn3)C[C@@H]12, COCCN(C)CC(=O)N1C[C@@H]2CC[C@H]1CN(C(=O)c1ccncc1)C2 is higher in cytotoxicity at 10 µM: -12.2% for the first, -0.908% for the second.

Going from Cc1c(Br)c(C(F)(F)F)nn1C(C)C(=O)O (stereo not given) to Cc1nccc(CNC(=O)Nc2cc(C(F)(F)F)c[nH]c2=O)n1, the cytotoxicity at 10 µM falls from 8.05% to -1.16%.

Compared with COc1ccc(C(C)Nc2ncnc3c2NC(=O)CN3)cc1 (stereo not given), CCCc1nnc(NC(C)c2ccc(F)cc2)o1 (stereo not given) is lower in cytotoxicity at 10 µM: 7.83% for the first, 2.08% for the second.

Going from CCCNC(=O)c1nn(CC)cc1NC(=O)C(C)n1ncc(Cl)c1C (stereo not given) to CC(=O)NCCNC(=O)c1nc(C2CC2)n(-c2ccccc2Cl)n1, the cytotoxicity at 10 µM rises from 7.19% to 9.74%.

Compared with Cc1cc(C(F)(F)F)nc(N2CCN3CCCC3C2)n1 (stereo not given), Cc1cc(C(=O)N2CCCC(n3nc(C)cc3C)C2)on1 (stereo not given) is lower in cytotoxicity at 10 µM: 4.78% for the first, -7.69% for the second.

First: Cc1cc(-c2cc3nc(C)c(C)c(NCC4COCCO4)n3n2)no1 (stereo not given)
Second: Cc1ccc(C)c(CN2CCOC(c3noc(C)n3)C2)c1 (stereo not given)
The cytotoxicity at 10 µM of the first is higher: 8.97% for the first, 5.12% for the second.

First: Cc1c[nH]c(C2COCCN2C(=O)c2n[nH]c(=O)c3ccccc23)n1 (stereo not given)
Second: CNC(=O)C1CCCCN1C(=O)c1n[nH]c(=O)c2ccccc12 (stereo not given)
The cytotoxicity at 10 µM of the first is lower: -0.555% for the first, 0.0666% for the second.

Compared with CN(C)CC1(O)CCN(S(=O)(=O)c2cccc(F)c2)C1 (stereo not given), COCC(=O)N1CCc2cccc(S(=O)(=O)N3CCN(C)CC3)c2C1 is higher in cytotoxicity at 10 µM: 2.36% for the first, 5.07% for the second.

First: Cc1ccc(C(=O)NC2CCCN(C)C2)c(=O)[nH]1 (stereo not given)
Second: Cc1cc(CC(=O)NC2CCCN(c3ccccc3Cl)C2=O)n[nH]1 (stereo not given)
The cytotoxicity at 10 µM of the first is lower: -6.96% for the first, 3.55% for the second.

Going from CC(=O)NCc1ccc(C(=O)N2CCCc3c(F)ccc(C)c32)cc1 to Cc1ccc2c(c1)OCCN2C(=O)c1ccc(=O)n(C)c1, the cytotoxicity at 10 µM falls from -3.26% to -5.88%.

First: Cc1nc(C(C)C)sc1C(=O)N(C)Cc1cnn(C)c1
Second: CN(Cc1cnn(C)c1)C(=O)NC1CCCC1
The cytotoxicity at 10 µM of the first is lower: 6.45% for the first, 7.43% for the second.

First: N#Cc1ccc(F)c(CNC(=O)NC(CO)Cc2ccccc2)c1 (stereo not given)
Second: O=C(CS(=O)(=O)Cc1ccccc1)NCc1ccccc1F
The cytotoxicity at 10 µM of the first is higher: 1.98% for the first, -17.6% for the second.

Compared with O=C(NCC(O)c1ccc(F)c(F)c1)c1ccccc1F (stereo not given), Cc1cc(NC(=O)C(C)N2CCN(c3ccccc3F)CC2)no1 (stereo not given) is higher in cytotoxicity at 10 µM: -3% for the first, 2.83% for the second.

Going from COc1ccc(CCC(=O)N(C)CCN2CCOCC2)cc1OC to COc1ccccc1N1CCN(C(=O)CCn2ccc(C)n2)CC1(C)C, the cytotoxicity at 10 µM falls from 7.83% to -8.64%.

Compared with CC(C)c1nsc(NC2CC(=O)N(C(C)(C)C)C2)n1 (stereo not given), CC(C)Oc1cc(N2CC[C@H](CO)[C@@H](O)C2)nc(N)n1 is lower in cytotoxicity at 10 µM: 5.09% for the first, 2.41% for the second.

First: CS(=O)(=O)N1CCC(OCCCc2ccccc2)C1 (stereo not given)
Second: CC(NC(=O)N1CCC[C@H]1CO)c1noc(-c2ccccc2)n1 (stereo not given in full)
The cytotoxicity at 10 µM of the first is higher: 8.13% for the first, -6.67% for the second.

Compared with Cc1ccc(C2CSCCN2C(=O)c2cnsn2)o1 (stereo not given), Cc1ccc(C(=O)N2CCCC2c2nnc3n2CCCCC3)o1 (stereo not given) is lower in cytotoxicity at 10 µM: 5.11% for the first, -6.05% for the second.

First: CCS(=O)(=O)N1CCC2(CCC2NC(=O)c2ccn(C)c2)CC1 (stereo not given)
Second: CNC(=O)CN1CC[C@H]2CN(C(=O)c3cccc(C)c3)C[C@H]2C1
The cytotoxicity at 10 µM of the first is higher: -2.11% for the first, -2.45% for the second.

First: CN1CCN(C[C@@H]2CN(C3Cc4ccccc4C3)C[C@@H]2CO)CC1
Second: Cc1ccccc1CN1CCN(C(=O)c2ccn(C(C)(C)C)c2)CC1
The cytotoxicity at 10 µM of the first is higher: 8.29% for the first, -0.585% for the second.

First: CCc1nc(C)c([C@H]2CN(C)C[C@@H]2C(=O)Nc2ccccc2F)[nH]1
Second: COC(=O)c1cc(C(=O)N2CCCC(C)C2)n(-c2ccccc2)n1 (stereo not given)
The cytotoxicity at 10 µM of the first is higher: 2.16% for the first, -11.9% for the second.

Going from Cc1ccn(-c2cncc(C(N)=O)c2)n1 to Cc1ccc(CNC(=O)CN2CCCC(Cn3cncn3)C2)s1 (stereo not given), the cytotoxicity at 10 µM falls from 0.0642% to -1.78%.

Compared with CN(C)c1ccccc1C(=O)N1CCOC2(CNCCOC2)C1 (stereo not given), Cn1cc(CN2CCOC3(CCCN(C(=O)c4ccco4)C3)C2)cn1 (stereo not given) is lower in cytotoxicity at 10 µM: -1.08% for the first, -23.9% for the second.

Compared with CC(O)c1cn(CC2CCN(C(=O)CN(C)C(C)C)CC2)nn1 (stereo not given), Cc1nnnn1CCC(=O)N1CCC2(CCC(=O)N(CC3CC3)C2)CC1 is higher in cytotoxicity at 10 µM: -1.58% for the first, 4.17% for the second.

Compared with Cc1cc(C)c2nc(CN3C[C@H](CCO)[C@@H](N)C3)cc(O)c2c1, Cc1cc(C)c(CNC(=O)N2CCN(c3ncccn3)CC2)c(=O)[nH]1 is lower in cytotoxicity at 10 µM: 5.29% for the first, -6.28% for the second.

First: O=S(=O)(c1c(N2CCCCC2)ccc2nonc12)N1CCCCC1
Second: N#Cc1ccnc(N2CCN(C(=O)Cc3ccc4c(c3)CCO4)CC2)c1
The cytotoxicity at 10 µM of the first is higher: -3.39% for the first, -4.1% for the second.

First: O=C(O)CCc1cc2n(n1)CCCN(C(=O)c1ccc3cc[nH]c3c1)C2
Second: Cn1cc(CC2CCN(C(=O)NCc3cccc(C#N)c3)C2)cn1 (stereo not given)
The cytotoxicity at 10 µM of the first is lower: -13.3% for the first, -12.3% for the second.

First: CCn1cc(-c2cc(C(F)(F)F)n(CCCN)n2)cn1
Second: Cn1cc(C[C@H]2[C@H](N3CCOCC3)CCN2c2ncc(F)cn2)cn1
The cytotoxicity at 10 µM of the first is lower: -7.86% for the first, 7.23% for the second.

First: CSCC(=O)NS(=O)(=O)c1ccc2c(c1)OCCO2
Second: COCCN1C[C@@H](C)[C@@]2(COCCN(C(=O)c3cnc(C)cn3)C2)C1
The cytotoxicity at 10 µM of the first is lower: -9.69% for the first, -0.665% for the second.

Compared with COc1ccccc1C(O)CNCc1c(C(C)C)nn(C)c1N(C)C (stereo not given), Cc1nc(N(C)C)nc2c1COCC21CCN(CC2CC2)C1 (stereo not given) is lower in cytotoxicity at 10 µM: -7.31% for the first, -8.94% for the second.

Going from O=C(CCCNc1ncccn1)N1CCCC(n2cccn2)C1 (stereo not given) to CN(C)C(=O)CN1CCCC12CCCN(c1ncc(F)cn1)C2 (stereo not given), the cytotoxicity at 10 µM falls from 7.34% to -2.51%.
